Measured values collected from several papers.
Cell line: HepG2
Effect on: cell growth or viability

| Compound | technique | time | CC50 [µM] |
| --- | --- | --- | --- |
| CCCCCNC[C@@H](O)c1cc(Cl)cc2c1-c1ccc(Cl)cc1C2 |  | 48 h | 6 |
| O=C1c2ccccc2-n2c1nc1ccccc1c2=O | ATP luminescence |  | 6 to 9 |
| COCC(=O)N1CCCC(C(=O)NCc2nc(-c3ccccc3)cs2)C1 (racemic) | ATP luminescence | 96 h | > 50 |
| CCCCCCCCNC[C@@H](O)c1cc(Cl)cc2c1-c1ccc(Cl)cc1C2 |  | 48 h | 9 |
| O=C1C(NCCc2ccc(O)cc2)=CC2=NCCc3c[nH]c1c32 | MTT | 72 h | 4 |
| COCC(=O)N1CCC[C@H](C(=O)NCc2nc(-c3cccnc3)cs2)C1 | ATP luminescence | 96 h | > 50 |
| CCCCCCNC[C@@H](O)c1cc(Cl)cc2c1-c1ccc(Cl)cc1C2 |  | 48 h | 6.3 |
| Cn1cc2c3c1C(=O)C(NCCc1ccc(O)cc1)=CC3=[N+](C)CC2 | MTT | 72 h | 0.5 |
| CCCCCCCNCC(O)c1cc(Cl)cc2c1-c1ccc(Cl)cc1C2 (racemic) |  | 48 h | 5.7 |
| O=C1C=C2NCCc3c[nH]c(c32)C1=O | MTT | 72 h | 50 |
| Cn1nc2c(=O)n(C3CC3)ncc2c1[C@](O)(c1cnc(C(F)(F)F)c(Cl)c1)C(F)(F)F | ATP luminescence |  | 38 |
| COCC(=O)N1CCC[C@H](C(=O)NCc2nc(-c3ccc(C#N)cc3)cs2)C1 | ATP luminescence | 96 h | > 50 |
| O[C@@H](CN[C@@H](COCC1CC1)Cc1ccccc1)c1cc(Cl)cc2c1-c1ccc(Cl)cc1C2 |  | 48 h | 19.9 |
| CCOCC(=O)N1CCC[C@H](C(=O)NCc2nc(-c3ccc(C)nc3)cs2)C1 | ATP luminescence | 96 h | > 50 |
| O=C1C(NCCc2c[nH]c3ccccc23)=CC2=NCCc3c[nH]c1c32 | MTT | 72 h | 4 |
